Source: PubChem BioAssay
In the library only some 2.4% were active in any assay of this set; here they are far more common.
MC4R antagonist: antagonists of human melanocortin 4 receptor (MC4R); 360,000 tested, 0.48% active; P32245; AID 540295; MC4R-expressing cells, MTII-stimulated cAMP, LANCE TR-FRET; inhibition, % at 6.5 µM;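 active = inhibition above its plate's cutoff, the mean of tested wells on that plate plus 3 SD, cut at about 29% in these data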
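Assay system: human MC4R-expressing U2OS cells; reagent: Melanotan II stimulation of cells; dosing: 6.5 µM single dose; timing: compound 30 min, challenge 1 h, detection 1 h; signal: TR-FRET cAMP assay; replicates: one well per compound, no replicates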
HTR5A ag ctr: activates human HTR5A in OPRM1-OPRD1 agonist counter-screen | activation, % at 9.3 µM | 340,000 tested, 0.61% active | AID 504692 | HTR5A agonist assay, luminescence, cell-based; in the data active = activation mostly above about 9.5%, no sharp cut-off; inactive = mostly below about 7.6%
OPRM1-OPRD1 inv: mu-delta opioid heterodimer inverse agonism; P35372+P41143; cell-based MOR-DOR heterodimer luminescence; inhibition, % at 9.3 µM; 340,000 tested, 0.21% active; AID 504357; in the data active = inhibition above about 22%, passing the limit was not always enough
Target sequence (P35372 whole entry, looked up): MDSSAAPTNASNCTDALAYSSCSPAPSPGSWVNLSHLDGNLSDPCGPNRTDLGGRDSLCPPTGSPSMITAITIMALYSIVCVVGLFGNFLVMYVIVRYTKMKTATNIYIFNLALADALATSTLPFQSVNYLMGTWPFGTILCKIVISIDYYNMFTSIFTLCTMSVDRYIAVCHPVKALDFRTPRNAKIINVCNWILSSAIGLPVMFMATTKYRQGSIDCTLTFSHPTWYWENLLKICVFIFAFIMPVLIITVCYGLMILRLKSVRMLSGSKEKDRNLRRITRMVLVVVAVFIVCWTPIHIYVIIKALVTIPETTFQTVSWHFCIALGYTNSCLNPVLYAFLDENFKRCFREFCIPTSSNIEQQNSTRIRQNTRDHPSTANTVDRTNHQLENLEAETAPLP
Target sequence (P41143 whole entry, looked up): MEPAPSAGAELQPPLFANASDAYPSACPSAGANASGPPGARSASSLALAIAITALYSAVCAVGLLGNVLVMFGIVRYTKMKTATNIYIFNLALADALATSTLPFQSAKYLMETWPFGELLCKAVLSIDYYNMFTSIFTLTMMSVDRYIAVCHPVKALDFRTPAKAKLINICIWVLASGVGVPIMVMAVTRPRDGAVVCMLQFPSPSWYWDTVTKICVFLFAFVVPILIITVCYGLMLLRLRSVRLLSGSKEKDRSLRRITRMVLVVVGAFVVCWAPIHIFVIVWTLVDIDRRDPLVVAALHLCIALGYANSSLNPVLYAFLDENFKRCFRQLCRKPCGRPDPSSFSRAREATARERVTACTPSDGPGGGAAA
HTR5A inv ctr: inverse agonist of human HTR5A in OPRM1-OPRD1 counter-screen; HTR5A cell line, luminescence, inverse agonism; P47898; 340,000 tested, 0.083% active; inhibition, % at 9.3 µM; AID 504634; in the data active = inhibition mostly above about 23%, no sharp cut-off; inactive = mostly below about 18%
MOR-DOR ag: agonists of human mu-delta opioid receptor heterodimerization; cells, OPRM1-OPRD1 heterodimerization, luminescence; activation, % at 9.3 µM; 340,000 tested, 0.3% active; AID 504326; in the data active = activation above about 18%
MC4R barr agon: activates human MC4R beta-arrestin recruitment; activation, % at 8.9 µM; 360,000 tested, 0.98% active; U2OS MC4R beta-arrestin complementation, luminescence; percent of melanotan II response, DMSO zero;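 active = activation above a per-plate cutoff, the mean activation of sample wells on that plate plus 3 SD, cut at about 8% in these data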
MC4R barr ag: human MC4R beta-arrestin agonism confirmation; shares compounds with MC4R barr agon; U2OS MC4R beta-arrestin recruitment, luminescence; scaled DMSO 0%, Melanotan II 100%; activation, % at 8.9 µM; 2,400 tested, 31% active; AID 602192;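 active = mean activation across replicates above the hit cutoff set in the earlier primary screen, cut at about 8% in these data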
MOR DOR agonist: counter-screen for MC4R agonists: agonists of mu-delta opioid heterodimer; U2OS PathHunter beta-arrestin, beta-gal luminescence; percent of deltorphin B response, DMSO zero; activation, % at 9.2 µM; shares compounds with MC4R barr agon; AID 602194; 2,400 tested, 5.8% active;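 active = mean activation across replicates exceeds the hit threshold derived in the earlier primary screen, cut at about 18% in these data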
Of the large screens only hits and unclear results are named; the others gave an inactive call (follow-up assays come after a bar, where shown).

CC(=O)c1ccc(NC(=O)COC(=O)c2ccccc2Nc2ccccc2)cc1	MC4R barr agon 10 | MC4R barr ag inactive | MOR DOR agonist inactive
CC(=O)Nc1ccc(NC(=O)CN(c2cccc([N+](=O)[O-])c2)S(C)(=O)=O)cc1	none
CN(CC(=O)Nc1ccccc1Cl)C(=O)CN1C(=O)C2CCCCC2C1=O (stereo unspecified)	none
C=C(C)c1ccc(C(C)(C)NC(=O)N(Cc2ccccc2)Cc2ccco2)cc1	MC4R barr agon 17 | MC4R barr ag inactive | MOR DOR agonist inactive
O=C(N/N=C/c1cccc(OCc2ccccc2)c1)c1ccc(Br)cc1	MC4R barr agon 17.4 | MC4R barr ag inactive | MOR DOR agonist inactive
Cc1cccc(-n2c(Cc3cc(=O)[nH]c(=O)[nH]3)nnc2SCC(=O)N2CCc3ccccc32)c1	none
COc1ccc(OC)c(NC(=S)NC(=O)c2ccc(Br)o2)c1	MC4R barr agon 11 | MC4R barr ag inactive | MOR DOR agonist 19
Cc1ccc(CNC(=O)Cn2c(=O)c3sccc3n(Cc3ccc([N+](=O)[O-])cc3)c2=O)cc1	MC4R barr agon 14 | MC4R barr ag inactive | MOR DOR agonist inactive
Cc1nsc(Nc2ccc([N+](=O)[O-])cc2)c1C#N	none
S=C(Nc1ccccc1)Nc1ccc(Br)cn1	MC4R barr agon 11 | MC4R barr ag inactive | MOR DOR agonist inactive
O=C(CCNC(=O)c1ccccc1Cl)Nc1ccncc1	none
COc1cccc(C(=O)Nc2nnc(-c3ccccc3)s2)c1	MC4R barr agon 13 | MC4R barr ag inactive | MOR DOR agonist inactive
Cc1nc2c(ccc3nc(NC(=O)c4ccc5c(c4)OCCO5)sc32)s1	MC4R barr agon 11 | MC4R barr ag inactive | MOR DOR agonist inactive
CCSc1nc2c(cnn2-c2ccc(C)c(C)c2)c(=O)[nH]1	none
OC(c1cc(F)cc(Cl)c1)c1ncc(-c2ccc(Cl)cc2)[nH]1 (stereo unspecified)	MC4R barr agon 9.8 (no result: HTR5A ag ctr, OPRM1-OPRD1 inv, HTR5A inv ctr, MOR-DOR ag) | MC4R barr ag inactive | MOR DOR agonist inactive
CCc1nnc(NC(=O)c2cccnc2SC)s1	none
CCOc1cc(C2NC(=O)NC(c3ccccc3)=C2C(=O)c2ccccc2)c(Br)cc1OCC(=O)O (stereo unspecified)	none
O=C(Nc1ccccc1F)c1oc2ccccc2c1NC(=O)C1CC1	MC4R barr agon 9.6 | MC4R barr ag inactive | MOR DOR agonist inactive
S=c1[nH]nc(C2CC2c2ccc(Cl)cc2)n1-c1ccc(Cl)cc1 (stereo unspecified)	MC4R barr agon 10.5 | MC4R barr ag inactive | MOR DOR agonist inactive
CN(c1ccccc1)S(=O)(=O)c1cccc(NC(=O)c2ccc(=O)[nH]n2)c1	none
CC(=O)c1cccc(CN2CCCC(CCC(=O)NCc3ccccc3F)C2)c1 (stereo unspecified)	none
O=C(COC(=O)/C=C/c1ccccc1Cl)NCCNC(=O)COC(=O)/C=C/c1ccccc1Cl	MC4R barr agon 12.2 | MC4R barr ag inactive | MOR DOR agonist inactive
CC1CC(C)CN(C(=O)CSc2nnc(-c3ccco3)o2)C1 (stereo unspecified)	none
CC(C)C(=O)Nc1ccc(NC(=O)c2cccc3c(Br)cccc23)cc1	none
Cc1cc(C)c2nc(Nc3nc(-c4ccccc4)cc(=O)[nH]3)nc(C)c2c1	MC4R barr agon 27 | MC4R barr ag 17 | MOR DOR agonist inactive
O=C(Nc1cccc(Cl)c1)N1CCN(C/C=C/c2ccccc2)CC1	MC4R barr agon 9.6 | MC4R barr ag inactive | MOR DOR agonist inactive
COc1ccc(-c2cc(NC(C)=O)c3ncc(-c4cccc(C(C)=O)c4)n3c2)cc1OC	MC4R barr agon 25.5 (no result: HTR5A ag ctr, OPRM1-OPRD1 inv, HTR5A inv ctr, MOR-DOR ag) | MC4R barr ag 27.2 | MOR DOR agonist inactive
COc1ccc(CCNC(=O)CSc2nn(-c3ccccc3)c(=S)s2)cc1	none
COc1ccc(CNC(=S)Nc2cc(OC)ccc2OC)cc1	none
Cc1cc(C)cc(NC(=O)CCc2nc3sc4c(c3c(=O)[nH]2)CCCC4)c1	MC4R barr agon 13 | MC4R barr ag inactive | MOR DOR agonist inactive
CCOC(=O)c1c(NC(=O)CN2CCCc3ccccc32)sc(C(C)=O)c1C	MC4R barr agon 23 | MC4R barr ag inactive | MOR DOR agonist inactive
O=C(COC(=O)CCC(NC(=O)OCc1ccccc1)C(=O)OCC(=O)Nc1ccccc1)Nc1ccccc1 (stereo unspecified)	none
Cc1cccc(C)c1NC(=S)N(c1ccccc1)C(C)C	none
Cc1cn(C(=O)c2ccccc2)c(=S)n1-c1ccc(Br)cc1	none
Cc1cc(NC(=O)c2cccs2)n(-c2nc3ccccc3[nH]2)n1	MC4R barr agon 12 | MC4R barr ag inactive | MOR DOR agonist inactive
Cc1noc(C)c1COC(=O)c1ccccc1NC(=O)c1ccco1	none
CC(C)CCN(C(=O)c1csnn1)C(C(=O)NC1CCCCC1)c1ccc(F)cc1 (stereo unspecified)	none
CCOC(=O)c1c(NC(=O)Cn2cnc([N+](=O)[O-])n2)sc2c1CCCC2	none
COc1ccc(C(=O)Cn2c(NCCCO)nc3ccccc32)cc1OC	none
Cn1c(=O)oc2cc(S(=O)(=O)N3CCN(c4cccc(Cl)c4)CC3)ccc21	MC4R barr agon 11 | MC4R barr ag inactive | MOR DOR agonist inactive
Cc1nc2ccc(NC(=O)[C@@H](NC(=O)c3c(F)cccc3F)C(C)C)cc2s1	none
Cc1ccc(NC(=O)c2nc(S(=O)(=O)Cc3ccccc3)ncc2Cl)cc1	none
CCC(C)c1ccc(NC(=S)NC2CCN(Cc3ccccc3)CC2)cc1 (stereo unspecified)	MC4R barr agon 15 | MC4R barr ag 22 | MOR DOR agonist inactive
C=CCOC(=O)C1=C(C)NC(SCC(=O)Nc2nccs2)=C(C#N)C1c1ccc(Cl)cc1 (stereo unspecified)	MC4R barr agon 11 | MC4R barr ag inactive | MOR DOR agonist inactive
O=C(OCC(=O)N1CCN(C(=O)c2ccco2)CC1)c1cc(-c2ccc(Cl)c(Cl)c2Cl)nc2ccccc12	MC4R barr agon 11.1 | MC4R barr ag inactive | MOR DOR agonist inactive
Cc1ccc(CSCC(=O)N/N=C/c2ccc(OCC(=O)Nc3ccc(C)cc3)cc2)cc1	MC4R barr agon 16 | MC4R barr ag inactive | MOR DOR agonist inactive
CC(C)C(NC(=O)c1ccc(C(C)(C)C)cc1)C(=O)NCCc1ccccn1 (stereo unspecified)	none
CCc1c(C)sc(NC(=O)CC#N)c1C#N	none
O=C(N/N=C/c1ccc(OCc2ccccc2)cc1)c1cccs1	MC4R barr agon 13.3 | MC4R barr ag 20.1 | MOR DOR agonist inactive
